Published values pooled from the literature.
Compare with care: the assays were run in different laboratories.
Read-out: DPPH scavenging

Compound	assay	conditions	IC50
CCOC(=O)C1=C(CCl)NC(=O)NC1c1cccc(Cl)c1 (centres unmarked)	–	–	104 µM
C=C(C)[C@@H]1CC[C@]2(C)CC[C@]3(C)[C@H](CC[C@@H]4[C@@]5(C)CC[C@H](O)C(C)(C)[C@@H]5CC[C@]43C)[C@@H]12	absorbance	–	18.6 µg/mL
COc1cc(C2NCCc3cc(O)c(O)cc32)cc(OC)c1O (centres unmarked)	absorbance	30 min, dark	11.2 µM
O=C(O[C@@H]1COC(=O)c2cc(O)c(O)c(O)c2-c2c(cc(O)c(O)c2O)C(=O)O[C@H]1[C@@H]1OC(=O)c2cc(O)c(O)c(O)c2-c2c(O)c(O)c(O)c3c2C(=O)O[C@H]1[C@@H]3O)c1cc(O)c(O)c(O)c1	absorbance	–	5.37 µg/mL
CCOC(=O)C1=C(CCl)NC(=O)NC1c1ccccc1 (centres unmarked)	–	–	207 µM
CCCCCCCCCCC1NCCc2cc(O)c(O)cc21 (centres unmarked)	absorbance	30 min, dark	60.7 µM
CCOC(=O)C1=C(CCl)NC(=O)NC1c1cccc(OC)c1 (centres unmarked)	–	–	86.7 µM
Cc1ccccc1NC(=O)CSc1nc2ccccc2cc1C=Nn1c(S)nnc1-c1ccccc1	–	–	131 µM
CCCCCCCCCCCCCCCC1NCCc2cc(O)c(O)cc21 (centres unmarked)	absorbance	30 min, dark	37.3 µM
O=C1O[C@H]([C@@H](O)CO)C(O)=C1O	absorbance	30 min	90.1 µM
CCCCCCCCCCCCCCCCCCc1ccc(O)cc1	–	–	204 µM
CCOC(=O)C1=C(CSC2=NCCS2)NC(=O)NC1c1ccc(OC)cc1 (centres unmarked)	–	–	139 µM
O=C1O[C@H]([C@@H](O)CO)C(O)=C1O	–	–	9.1 µg/mL
Cc1ccc(NC(=O)CSc2nc3ccccc3cc2C=Nn2c(S)nnc2-c2ccccc2)cc1	–	–	120 µM
COc1cccc(C2NCCc3cc(O)c(O)cc32)c1O (centres unmarked)	absorbance	30 min, dark	6.49 µM
CCOC(=O)C1=C(CSC2=NCCS2)NC(=O)NC1c1ccc(F)cc1F (centres unmarked)	–	–	137 µM
O=C1O[C@H]([C@@H](O)CO)C(O)=C1O	absorbance	30 min, dark	30.8 µM
O=c1c(O)c(-c2ccc(O)c(O)c2)oc2cc(O)cc(O)c12	–	–	18.6 µM
CCOC(=O)C1=C(CCl)NC(=O)NC1c1cccc(F)c1 (centres unmarked)	–	–	179 µM
CCCCCC1NCCc2cc(O)c(O)cc21 (centres unmarked)	absorbance	30 min, dark	63 µM
